Assays:
[1] = Cell viability in mouse AB1 cells at 750 uM after 48 hrs by MTT assay relative to control; format: cell-based; conditions: read-out: Activity
Outline: (§1)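 Cells grown 24 h, then exposed to 750 µM compound for 48 h. Viability read by MTT assay and given as % of untreated control. Duplicate experiments.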

[2] = Cell viability in HEK293 cells at 750 uM after 48 hrs by MTT assay relative to control; format: cell-based; conditions: human, read-out: Activity; outline: as §1
[3] = Cell viability in mouse Neuro 2a cells at 750 uM after 48 hrs by MTT assay relative to control; format: cell-based, N2a; conditions: read-out: Activity; outline: as §1
[4] = Increase in NAD+ concentration in mouse AB1 cells at 670 uM after 24 hrs by isotope-dilution technique relative to control; format: functional
Outline: (§2)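 Cells exposed to 670 µM compound for 24 h. NAD+ was then quantified by an MS-based isotope-dilution method using an 18O standard and expressed relative to untreated controls. All cell experiments were run in duplicate.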

HEK293 [5] = assay: Increase in NAD+ concentration in HEK293 cells at 670 uM after 24 hrs by isotope-dilution technique relative to control; format: functional, Homo sapiens; outline: as §2
[6] = Increase in NAD+ concentration in mouse Neuro 2a cells at 670 uM after 24 hrs by isotope-dilution technique relative to control; format: functional, N2a; outline: as §2
[7] = Increase in NAD+ concentration in mouse AB1 cells at 750 uM after 24 hrs by isotope-dilution technique; format: functional
HEK293 [8] = assay: Increase in NAD+ concentration in HEK293 cells at 750 uM after 24 hrs by isotope-dilution technique; format: functional, Homo sapiens
[9] = Increase in NAD+ concentration in mouse Neuro 2a cells at 750 uM after 24 hrs by isotope-dilution technique; format: functional, N2a
[10] = Cytotoxicity against mouse AB1 cells; format: cell-based
HEK293 [11] = assay: Cytotoxicity against HEK293 cells; format: cell-based; conditions: human
[12] = Cytotoxicity against mouse Neuro 2a cells; format: cell-based; conditions: n2a

SMILES	viability at 48 h, 750 µM [1]	viability at 48 h, 750 µM [2]	viability at 48 h, 750 µM [3]	other results
CN(C)C(=O)c1ccc[n+]([C@@H]2O[C@H](CO)[C@@H](O)[C@H]2O)c1	132%	78%	35%	–
O=C(NCCO)c1ccc[n+]([C@@H]2O[C@H](CO)[C@@H](O)[C@H]2O)c1	101%	77%	51%	–
CCNC(=O)c1ccc[n+]([C@@H]2O[C@H](CO)[C@@H](O)[C@H]2O)c1	57%	48%	38%	–
O=C(O)c1ccc[n+]([C@@H]2O[C@H](CO)[C@@H](O)[C@H]2O)c1	111%	92%	125%	Activity [4]: 1.5%; Activity (HEK293 [5]): 1.9%; Activity [6]: 1.7%
COC(=O)c1ccc[n+]([C@@H]2O[C@H](CO)[C@@H](O)[C@H]2O)c1	125%	94%	76%	–
CCOC(=O)c1ccc[n+]([C@@H]2O[C@H](CO)[C@@H](O)[C@H]2O)c1	103%	92%	169%	–
NC(=O)c1ccc[n+]([C@@H]2O[C@H](CO)[C@@H](O)[C@H]2O)c1 [NICOTINAMIDE RIBOSIDE]	123%	111%	107%	–
C=CCNC(=O)c1ccc[n+]([C@@H]2O[C@H](CO)[C@@H](O)[C@H]2O)c1	57%	78%	80%	–
CNC(=O)c1ccc[n+]([C@@H]2O[C@H](CO)[C@@H](O)[C@H]2O)c1	79%	72%	76%	–
CCOC(=O)c1ccc[n+]([C@@H]2O[C@H](COC(C)=O)[C@@H](OC(C)=O)[C@H]2OC(C)=O)c1	–	–	–	Activity [7]: 130%; Activity (HEK293 [8]): 160%; Activity [9]: 260%; Activity [10]: Non-toxic; Activity (HEK293 [11]): Non-toxic; Activity [12]: Non-toxic
